Test results reported in ChEMBL document CHEMBL1150163, “Steroidal glycosides from the leaves of Cestrum nocturnum” (2002).
Converted amounts (≈) assume the structure as drawn.

tested on: HSC-2; experiment: Cytotoxicity against human HSC2 cells after 24 hrs by MTT assay; assay type: functional; settings: HSC-2, 24 h, read-out: LD50 (the source's name)
Outline: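 HSC-2 oral squamous carcinoma cells grown as monolayers in DMEM with 10% heat-inactivated FBS, 37 °C, 5% CO2. Seeded at 6 × 10^3 cells/well, incubated 24 h, washed, then exposed to compounds for 24 h. MTT (0.2 mg/mL) for 4 h, DMSO lysis, absorbance at 540 nm. LD50 (50% reduction in viable cells) read from dose-response curve.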

**Q.** Which CC50 does the source give for CC(=O)C1=CC[C@H]2[C@@H]3CC=C4C[C@@H](O[C@@H]5O[C@H](CO)[C@H](O[C@@H]6O[C@H](CO)[C@@H](O)[C@H](O[C@@H]7OC[C@@H](O)[C@H](O)[C@H]7O)[C@H]6O[C@@H]6O[C@H](CO)[C@@H](O)[C@H](O[C@@H]7O[C@H](CO)[C@@H](O)[C@H](O)[C@H]7O)[C@H]6O)[C@H](O)[C@H]5O)[C@H](O)C[C@]4(C)[C@H]3CC[C@]12C here?
**A.** 192 µg/mL (≈ 173 µM)

**Q.** How did the CC50 turn out when CC(=O)[C@H]1[C@@H](OC(=O)CC[C@@H](C)CO[C@@H]2O[C@H](CO)[C@@H](O)[C@H](O)[C@H]2O)C[C@H]2[C@@H]3CC=C4C[C@@H](O[C@@H]5O[C@H](CO)[C@H](O[C@@H]6O[C@H](CO)[C@@H](O)[C@H](O[C@@H]7OC[C@@H](O)[C@H](O)[C@H]7O)[C@H]6O[C@@H]6O[C@H](CO)[C@@H](O)[C@H](O[C@@H]7O[C@H](CO)[C@@H](O)[C@H](O)[C@H]7O)[C@H]6O)[C@H](O)[C@H]5O)[C@H](O)C[C@]4(C)[C@H]3CC[C@@]21C was run?
**A.** > 300 µg/mL

**Q.** C[C@@H]1CC[C@@]2(OC1)O[C@H]1C[C@H]3[C@@H]4CC=C5C[C@@H](O[C@@H]6O[C@H](CO)[C@H](O[C@@H]7O[C@H](CO)[C@@H](O)[C@H](O[C@@H]8OC[C@@H](O)[C@H](O)[C@H]8O)[C@H]7O[C@@H]7O[C@H](CO)[C@@H](O)[C@H](O[C@@H]8O[C@H](CO)[C@@H](O)[C@H](O)[C@H]8O)[C@H]7O)[C@H](O)[C@H]6O)[C@H](O)C[C@]5(C)[C@H]4CC[C@]3(C)[C@H]1[C@@H]2C was tested. Which CC50 did it give?
**A.** 2.7 µg/mL (≈ 2.23 µM)

**Q.** How did the CC50 turn out when C[C@@H]1C(=O)O[C@H]2C[C@H]3[C@@H]4CC=C5C[C@@H](O[C@@H]6O[C@H](CO)[C@H](O[C@@H]7O[C@H](CO)[C@@H](O)[C@H](O[C@@H]8OC[C@@H](O)[C@H](O)[C@H]8O)[C@H]7O[C@@H]7O[C@H](CO)[C@@H](O)[C@H](O[C@@H]8O[C@H](CO)[C@@H](O)[C@H](O)[C@H]8O)[C@H]7O)[C@H](O)[C@H]6O)[C@H](O)C[C@]5(C)[C@H]4CC[C@]3(C)[C@H]21 was run?
**A.** > 300 µg/mL

**Q.** CO[C@]1(CC[C@@H](C)CO[C@@H]2O[C@H](CO)[C@@H](O)[C@H](O)[C@H]2O)O[C@H]2C[C@H]3[C@@H]4CC=C5C[C@@H](O[C@@H]6O[C@H](CO)[C@H](O[C@@H]7O[C@H](CO)[C@@H](O)[C@H](O[C@@H]8OC[C@@H](O)[C@H](O)[C@H]8O)[C@H]7O[C@@H]7O[C@H](CO)[C@@H](O)[C@H](O[C@@H]8O[C@H](CO)[C@@H](O)[C@H](O)[C@H]8O)[C@H]7O)[C@H](O)[C@H]6O)[C@H](O)C[C@]5(C)[C@H]4CC[C@]3(C)[C@H]2[C@@H]1C was tested. Which CC50 did it give?
**A.** 6.1 µg/mL (≈ 4.34 µM)

**Q.** CC1=C(CC[C@@H](C)CO[C@@H]2O[C@H](CO)[C@@H](O)[C@H](O)[C@H]2O)O[C@H]2C[C@H]3[C@@H]4CC=C5C[C@@H](O[C@@H]6O[C@H](CO)[C@H](O[C@@H]7O[C@H](CO)[C@@H](O)[C@H](O[C@@H]8OC[C@@H](O)[C@H](O)[C@H]8O)[C@H]7O[C@@H]7O[C@H](CO)[C@@H](O)[C@H](O[C@@H]8O[C@H](CO)[C@@H](O)[C@H](O)[C@H]8O)[C@H]7O)[C@H](O)[C@H]6O)[C@H](O)C[C@]5(C)[C@H]4CC[C@]3(C)[C@@H]12 was tested. Which CC50 did it give?
**A.** > 300 µg/mL

**Q.** For C/C(C(=O)CC[C@@H](C)CO[C@@H]1O[C@H](CO)[C@@H](O)[C@H](O)[C@H]1O)=C1/C(=O)C[C@H]2[C@@H]3CC=C4C[C@@H](O[C@@H]5O[C@H](CO)[C@H](O[C@@H]6O[C@H](CO)[C@@H](O)[C@H](O[C@@H]7OC[C@@H](O)[C@H](O)[C@H]7O)[C@H]6O[C@@H]6O[C@H](CO)[C@@H](O)[C@H](O[C@@H]7O[C@H](CO)[C@@H](O)[C@H](O)[C@H]7O)[C@H]6O)[C@H](O)[C@H]5O)[C@H](O)C[C@]4(C)[C@H]3CC[C@]12C, which CC50 is on record?
**A.** 281 µg/mL (≈ 203 µM)

**Q.** For C/C(C(=O)CC[C@@H](C)CO[C@@H]1O[C@H](CO)[C@@H](O)[C@H](O)[C@H]1O)=C1/C(=O)C[C@H]2[C@@H]3CC=C4C[C@@H](O[C@@H]5O[C@H](CO)[C@H](O[C@@H]6O[C@H](CO)[C@@H](O)[C@H](O[C@@H]7OC[C@@H](O)[C@H](O)[C@H]7O)[C@H]6O[C@@H]6O[C@H](CO)[C@@H](O)[C@H](O)[C@H]6O)[C@H](O)[C@H]5O)[C@H](O)C[C@]4(C)[C@H]3CC[C@]12C, which CC50 is on record?
**A.** > 300 µg/mL

**Q.** C[C@@H]1CC[C@@]2(OC1)O[C@H]1C[C@H]3[C@@H]4CC=C5C[C@@H](O[C@@H]6O[C@H](CO)[C@H](O[C@@H]7O[C@H](CO)[C@@H](O)[C@H](O[C@@H]8OC[C@@H](O)[C@H](O)[C@H]8O)[C@H]7O[C@@H]7O[C@H](CO)[C@@H](O)[C@H](O[C@@H]8O[C@H](CO)[C@@H](O)[C@H](O)[C@H]8O)[C@H]7O)[C@H](O)[C@H]6O)[C@H](O)C[C@]5(C)[C@H]4CC[C@]3(C)[C@@]1(O)[C@@H]2C was tested. Which CC50 did it give?
**A.** 4.4 µg/mL (≈ 3.59 µM)

**Q.** With C[C@H]1CO[C@]2(C[C@@H]1O[C@@H]1O[C@H](CO)[C@@H](O)[C@H](O)[C@H]1O)O[C@H]1C[C@H]3[C@@H]4CC=C5C[C@@H](O[C@@H]6O[C@H](CO)[C@H](O[C@@H]7O[C@H](CO)[C@@H](O)[C@H](O[C@@H]8OC[C@@H](O)[C@H](O)[C@H]8O)[C@H]7O[C@@H]7O[C@H](CO)[C@@H](O)[C@H](O[C@@H]8O[C@H](CO)[C@@H](O)[C@H](O)[C@H]8O)[C@H]7O)[C@H](O)[C@H]6O)[C@H](O)C[C@]5(C)[C@H]4CC[C@]3(C)[C@H]1[C@@H]2C as the compound, how does the CC50 read?
**A.** > 300 µg/mL

**Q.** For COc1cccc2c1C(=O)c1c(O)c3c(c(O)c1C2=O)C[C@@](O)(C(=O)CO)C[C@@H]3O[C@H]1C[C@H](N)[C@H](O)[C@H](C)O1 [DOXORUBICIN], which CC50 is on record?
**A.** 2.5 µg/mL (≈ 4.6 µM)
